Measurements reported in ChEMBL document CHEMBL1212770, “Molecular and biochemical characterization of the natural chromosome-encoded class A beta-lactamase from Pseudomonas luteola” (Antimicrob Agents Chemother, 2010).
In brackets after ≈: the same amount, converted by molar mass. Activity calls are given as the source filed them. The calls are words filed in the database; no cut-off is given here.

What was measured:
Type in all cases: functional
Pseudomonas luteola [1] = experiment: Antimicrobial activity against Pseudomonas luteola expressing blaLUT-2 to blaLUT-6 at 2:1 ratio of compound to clavulanic acid by Etest method
Pseudomonas luteola [2] = experiment: Antimicrobial activity against Pseudomonas luteola expressing blaLUT-2 to blaLUT-6 by Etest method
Escherichia coli [3] = experiment: Antimicrobial activity against Escherichia coli DH10B at 2:1 ratio of compound to clavulanic acid by Etest method; conditions: K-12 DH10B
Escherichia coli [4] = experiment: Antimicrobial activity against Escherichia coli DH10B transfected with pBK-L3 expressing blaLUT-1 at 2:1 ratio of compound to clavulanic acid by Etest method; conditions: K-12 DH10B
Pseudomonas luteola [5] = experiment: Antimicrobial activity against Pseudomonas luteola LAM expressing blaLUT-1 at 2:1 ratio of compound to clavulanic acid by Etest method
Escherichia coli [6] = experiment: Antimicrobial activity against Escherichia coli DH10B transfected with pBK-L3 expressing blaLUT-1 by Etest method; conditions: K-12 DH10B
Escherichia coli [7] = experiment: Antimicrobial activity against Escherichia coli DH10B by Etest method; conditions: K-12 DH10B
Pseudomonas luteola [8] = experiment: Antimicrobial activity against Pseudomonas luteola LAM expressing blaLUT-1 by Etest method
Pseudomonas luteola [9] = experiment: Antimicrobial activity against Pseudomonas luteola by Etest method
Pseudomonas luteola [10] = experiment: Antimicrobial activity against Pseudomonas luteola LAM expressing blaLUT-1 by Etest method in presence of 2 ug/ml clavulanic acid
Escherichia coli [11] = experiment: Antimicrobial activity against Escherichia coli DH10B transfected with pBK-L3 expressing blaLUT-1 by Etest method in presence of 2 ug/ml clavulanic acid; conditions: K-12 DH10B
Escherichia coli [12] = experiment: Antimicrobial activity against Escherichia coli DH10B by Etest method in presence of 2 ug/ml clavulanic acid; conditions: K-12 DH10B
Pseudomonas luteola [13] = experiment: Antimicrobial activity against Pseudomonas luteola expressing blaLUT-2 to blaLUT-6 by Etest method in presence of 2 ug/ml clavulanic acid
Pseudomonas luteola [14] = experiment: Antimicrobial activity against Pseudomonas luteola by disk diffusion method
How it was run: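 Disk diffusion panel of 32 antimicrobial drugs tested on P. luteola clinical isolates and the type strain. Isolates were identified by API-20 NE and by sequencing of PCR-amplified rrs and rpoB.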

SMILES | MIC (Pseudomonas luteola [2]) [mg/L] | MIC (Escherichia coli [6]) [mg/L] | MIC (Escherichia coli [7]) [mg/L] | MIC (Pseudomonas luteola [8]) [mg/L] | also measured
CC1(C)S[C@@H]2[C@H](NC(=O)[C@H](N)c3ccc(O)cc3)C(=O)N2[C@H]1C(=O)O [AMOXICILLIN] | 4 (≈ 10.9 µM) | 128 (≈ 350 µM) | 4 (≈ 10.9 µM) | 4 (≈ 10.9 µM) | MIC (Pseudomonas luteola [1]): 1 mg/L; MIC (Escherichia coli [3]): 4 mg/L; MIC (Escherichia coli [4]): 4 mg/L; MIC (Pseudomonas luteola [5]): 1 mg/L
C[C@H]1[C@H](NC(=O)/C(=N\OC(C)(C)C(=O)O)c2csc(N)n2)C(=O)N1S(=O)(=O)O [AZTREONAM] | 4 (≈ 9.19 µM) | 2 (≈ 4.59 µM) | – | 2 (≈ 4.59 µM) | –
O=C(N[C@H](CO)[C@H](O)c1ccc([N+](=O)[O-])cc1)C(Cl)Cl | – | – | – | – | Activity (Pseudomonas luteola [8]): inactive
CO[C@@]1(NC(=O)Cc2cccs2)C(=O)N2C(C(=O)O)=C(COC(N)=O)CS[C@@H]21 [CEFOXITIN] | 32 (≈ 74.9 µM) | 4 (≈ 9.36 µM) | 4 (≈ 9.36 µM) | 32 (≈ 74.9 µM) | –
O=C(O)c1cn(C2CC2)c2cc(N3CCNCC3)c(F)cc2c1=O [CIPROFLOXACIN] | – | – | – | – | MIC (Pseudomonas luteola [9]): 0.032 mg/L (≈ 0.0966 µM)
CC1(C)S[C@@H]2[C@H](NC(=O)[C@H](C(=O)O)c3ccsc3)C(=O)N2[C@H]1C(=O)O [TICARCILLIN] | 8 (≈ 20.8 µM) | 256 (≈ 666 µM) | 2 (≈ 5.2 µM) | 8 (≈ 20.8 µM) | MIC (Pseudomonas luteola [10]): 4 mg/L; MIC (Escherichia coli [11]): 16 mg/L; MIC (Escherichia coli [12]): 2 mg/L; MIC (Pseudomonas luteola [13]): 2 mg/L
COc1cc(Cc2cnc(N)nc2N)cc(OC)c1OC | – | – | – | – | Activity (Pseudomonas luteola [14]): inactive
CC(=O)OCC1=C(C(=O)O)N2C(=O)[C@@H](NC(=O)Cc3cccs3)[C@H]2SC1 [CEPHALOTHIN] | 128 (≈ 323 µM) | 32 (≈ 80.7 µM) | 4 (≈ 10.1 µM) | 64 (≈ 161 µM) | –
